From ChEMBL document CHEMBL4665633, “Cereblon versus VHL: Hijacking E3 ligases against each other using PROTACs” (Bioorg Med Chem, 2019)
The source made the active and inactive calls. The rule behind the calls is not given here.

How the values were obtained:
Assay type in all cases: cell-based
[1] = biological target: T1, Protein cereblon/von Hippel-Lindau disease tumor suppressor (Homo sapiens, UniProt P40337+Q96SW2); assay: Protac activity at VHL/CRBN in human HeLa cells assessed as pVHL19 protein abundance at 5000 nM after 4 hrs by Western blot analysis relative to DMSO
Procedure, shortened: (§1)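 HeLa cells (5 × 10⁵, DMEM + 10% FBS, 37 °C, 5% CO₂, ≤30 passages) seeded overnight, then treated 4 h with compound at single or graded concentrations (0.1% v/v DMSO final). RIPA lysates equalised by Bradford; SDS-PAGE and anti-CRBN/anti-VHL immunoblots; bands normalised to β-tubulin and expressed as % of mean DMSO vehicle. DC₅₀ from fit of band intensity versus log[concentration].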

[2] = biological target: T1, Protein cereblon/von Hippel-Lindau disease tumor suppressor; assay: Protac activity at VHL/CRBN in HEK293 cells assessed as pVHL19 protein abundance at 5 nM after 4 hrs by Western blot analysis relative to DMSO
Procedure, shortened: (§2)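 HEK293 cells (DMEM, 10% FBS, penicillin/streptomycin, L-glutamine; 37 °C, 5% CO2; ≤30 passages) seeded at 1 × 10⁶ per well overnight, then treated with compound at 0.1% v/v final DMSO. Cells were lysed in RIPA with protease inhibitors and benzonase, then clarified. Equal Bradford-quantified protein was immunoblotted for CRBN/VHL. Bands were normalised to β-tubulin and expressed as % of mean 0.1% DMSO vehicle.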

[3] = biological target: T1, Protein cereblon/von Hippel-Lindau disease tumor suppressor; assay: Protac activity at VHL/CRBN in HEK293 cells assessed as pVHL30 protein abundance at 5000 nM after 4 hrs by Western blot analysis relative to DMSO; procedure, shortened: as §2
[4] = biological target: T1, Protein cereblon/von Hippel-Lindau disease tumor suppressor; assay: Protac activity at VHL/CRBN in human HeLa cells assessed as CRBN protein abundance at 500 nM after 4 hrs by Western blot analysis relative to DMSO; procedure, shortened: as §1
[5] = biological target: T1, Protein cereblon/von Hippel-Lindau disease tumor suppressor; assay: Protac activity at VHL/CRBN in human HeLa cells assessed as pVHL30 protein abundance at 100 nM after 4 hrs by Western blot analysis relative to DMSO; procedure, shortened: as §1
[6] = biological target: T1, Protein cereblon/von Hippel-Lindau disease tumor suppressor; assay: Protac activity at VHL/CRBN in human HeLa cells assessed as pVHL30 protein abundance at 1 uM after 12 hrs by Western blot analysis relative to DMSO
Procedure, shortened: (§3)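 HeLa cells seeded overnight, then exposed to 1 µM compound (0.1% v/v DMSO final) over a time course. Cells were DPBS-washed and RIPA-lysed with protease inhibitors and benzonase; equal protein was loaded. Immunoblots for CRBN and VHL isoforms were quantified against β-tubulin and reported relative to the averaged 0.1% DMSO vehicle.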

[7] = biological target: T1, Protein cereblon/von Hippel-Lindau disease tumor suppressor; assay: Protac activity at VHL/CRBN in human HeLa cells assessed as pVHL30 protein abundance at 1 uM after 1 hr by Western blot analysis relative to DMSO; procedure, shortened: as §3
[8] = biological target: T1, Protein cereblon/von Hippel-Lindau disease tumor suppressor; assay: Protac activity at VHL/CRBN in HEK293 cells assessed as CRBN protein abundance at 500 nM after 4 hrs by Western blot analysis relative to DMSO; procedure, shortened: as §2
[9] = biological target: T1, Protein cereblon/von Hippel-Lindau disease tumor suppressor; assay: Protac activity at VHL/CRBN in human HeLa cells assessed as CRBN protein abundance at 5 nM after 4 hrs by Western blot analysis relative to DMSO; procedure, shortened: as §1
[10] = biological target: T1, Protein cereblon/von Hippel-Lindau disease tumor suppressor; assay: Protac activity at VHL/CRBN in HEK293 cells assessed as pVHL19 protein abundance at 1000 nM after 4 hrs by Western blot analysis relative to DMSO; procedure, shortened: as §2
[11] = biological target: T1, Protein cereblon/von Hippel-Lindau disease tumor suppressor; assay: Protac activity at VHL/CRBN in human HeLa cells assessed as pVHL30 protein abundance at 10 nM after 4 hrs by Western blot analysis relative to DMSO; procedure, shortened: as §1
[12] = biological target: T1, Protein cereblon/von Hippel-Lindau disease tumor suppressor; assay: Protac activity at VHL/CRBN in HEK293 cells assessed as pVHL30 protein abundance at 10000 nM after 4 hrs by Western blot analysis relative to DMSO; procedure, shortened: as §2
[13] = biological target: T1, Protein cereblon/von Hippel-Lindau disease tumor suppressor; assay: Protac activity at VHL/CRBN in HEK293 cells assessed as pVHL19 protein abundance at 10 nM after 4 hrs by Western blot analysis relative to DMSO; procedure, shortened: as §2
[14] = biological target: T1, Protein cereblon/von Hippel-Lindau disease tumor suppressor; assay: Protac activity at VHL/CRBN in HEK293 cells assessed as pVHL19 protein abundance at 100 nM after 4 hrs by Western blot analysis relative to DMSO; procedure, shortened: as §2
[15] = biological target: T1, Protein cereblon/von Hippel-Lindau disease tumor suppressor; assay: Protac activity at VHL/CRBN in HEK293 cells assessed as induction of CRBN degradation
[16] = biological target: T1, Protein cereblon/von Hippel-Lindau disease tumor suppressor; assay: Protac activity at VHL/CRBN in HEK293 cells assessed as CRBN protein abundance at 1000 nM after 4 hrs by Western blot analysis relative to DMSO; procedure, shortened: as §2
[17] = biological target: T1, Protein cereblon/von Hippel-Lindau disease tumor suppressor; assay: Protac activity at VHL/CRBN in human HeLa cells assessed as pVHL19 protein abundance at 1 uM after 2 hrs by Western blot analysis relative to DMSO; procedure, shortened: as §3
[18] = biological target: T1, Protein cereblon/von Hippel-Lindau disease tumor suppressor; assay: Protac activity at VHL/CRBN in human HeLa cells assessed as pVHL30 protein abundance at 1 uM after 2 hrs by Western blot analysis relative to DMSO; procedure, shortened: as §3
[19] = biological target: T1, Protein cereblon/von Hippel-Lindau disease tumor suppressor; assay: Protac activity at VHL/CRBN in human HeLa cells assessed as induction of CRBN degradation at 10 nM after 4 hrs by Western blot analysis relative to control; procedure, shortened: as §1
[20] = biological target: T1, Protein cereblon/von Hippel-Lindau disease tumor suppressor; assay: Protac activity at VHL/CRBN in human HeLa cells assessed as pVHL19 protein abundance at 1 uM after 4 hrs by Western blot analysis relative to DMSO; procedure, shortened: as §3
[21] = biological target: T1, Protein cereblon/von Hippel-Lindau disease tumor suppressor; assay: Protac activity at VHL/CRBN in HEK293 cells assessed as pVHL19 protein abundance at 1 uM after 24 hrs by Western blot analysis relative to DMSO; procedure, shortened: as §2
[22] = biological target: T1, Protein cereblon/von Hippel-Lindau disease tumor suppressor; assay: Protac activity at VHL/CRBN in human HeLa cells assessed as CRBN protein abundance at 1000 nM after 4 hrs by Western blot analysis relative to DMSO; procedure, shortened: as §1
[23] = biological target: T1, Protein cereblon/von Hippel-Lindau disease tumor suppressor; assay: Protac activity at VHL/CRBN in HEK293 cells assessed as pVHL30 protein abundance at 100 nM after 4 hrs by Western blot analysis relative to DMSO; procedure, shortened: as §2
[24] = biological target: T1, Protein cereblon/von Hippel-Lindau disease tumor suppressor; assay: Protac activity at VHL/CRBN in human HeLa cells assessed as induction of CRBN degradation at 1 uM after 4 hrs by Western blot analysis relative to control; procedure, shortened: as §1
[25] = biological target: T1, Protein cereblon/von Hippel-Lindau disease tumor suppressor; assay: Protac activity at VHL/CRBN in HEK293 cells assessed as CRBN protein abundance at 100 nM after 4 hrs by Western blot analysis relative to DMSO; procedure, shortened: as §2
[26] = biological target: T1, Protein cereblon/von Hippel-Lindau disease tumor suppressor; assay: Protac activity at VHL/CRBN in human HeLa cells assessed as pVHL19 protein abundance at 1 uM after 1 hr by Western blot analysis relative to DMSO; procedure, shortened: as §3
[27] = biological target: T1, Protein cereblon/von Hippel-Lindau disease tumor suppressor; assay: Protac activity at VHL/CRBN in HEK293 cells assessed as pVHL30 protein abundance at 1 uM after 2 hrs by Western blot analysis relative to DMSO; procedure, shortened: as §2
[28] = biological target: T1, Protein cereblon/von Hippel-Lindau disease tumor suppressor; assay: Protac activity at VHL/CRBN in human HeLa cells assessed as CRBN protein abundance at 5000 nM after 4 hrs by Western blot analysis relative to DMSO; procedure, shortened: as §1
[29] = biological target: T1, Protein cereblon/von Hippel-Lindau disease tumor suppressor; assay: Protac activity at VHL/CRBN in human HeLa cells assessed as pVHL19 protein abundance at 1 uM after 12 hrs by Western blot analysis relative to DMSO; procedure, shortened: as §3
[30] = biological target: T1, Protein cereblon/von Hippel-Lindau disease tumor suppressor; assay: Protac activity at VHL/CRBN in human HeLa cells assessed as CRBN protein abundance at 1 uM after 2 hrs by Western blot analysis relative to DMSO; procedure, shortened: as §3

T1 sequence (P40337 whole entry, looked up): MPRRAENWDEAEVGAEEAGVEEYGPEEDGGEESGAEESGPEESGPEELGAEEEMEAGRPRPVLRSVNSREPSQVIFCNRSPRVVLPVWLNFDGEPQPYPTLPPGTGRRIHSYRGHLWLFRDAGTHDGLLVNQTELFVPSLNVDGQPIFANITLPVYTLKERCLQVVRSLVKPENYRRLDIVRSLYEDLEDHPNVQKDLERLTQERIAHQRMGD
T1 sequence (Q96SW2 whole entry, looked up): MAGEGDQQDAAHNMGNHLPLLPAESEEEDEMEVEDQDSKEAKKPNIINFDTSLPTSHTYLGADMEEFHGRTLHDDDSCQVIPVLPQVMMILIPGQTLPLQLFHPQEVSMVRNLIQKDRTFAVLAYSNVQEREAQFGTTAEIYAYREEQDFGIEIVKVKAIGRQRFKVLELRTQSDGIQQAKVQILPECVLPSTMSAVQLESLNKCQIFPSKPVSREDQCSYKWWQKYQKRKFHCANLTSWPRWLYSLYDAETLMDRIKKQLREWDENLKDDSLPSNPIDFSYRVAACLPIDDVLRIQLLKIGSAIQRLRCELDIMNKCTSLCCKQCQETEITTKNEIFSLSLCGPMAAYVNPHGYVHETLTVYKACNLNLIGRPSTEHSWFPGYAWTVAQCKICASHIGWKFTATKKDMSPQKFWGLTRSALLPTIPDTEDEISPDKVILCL

Cc1ncsc1-c1ccc(CNC(=O)[C@@H]2C[C@@H](O)CN2C(=O)[C@@H](NC(=O)COCCCCCOCCOCCCCCOCC(=O)NCCNc2cccc3c2C(=O)N(C2CCC(=O)NC2=O)C3=O)C(C)(C)C)cc1 (stereo partly specified)
Activity [1]: 115%
Activity [2]: 108%
Activity [3]: 124%
Activity [4]: 33%
Activity [5]: 101%
Activity [6]: 93%
Activity [7]: 100%
Activity [8]: 27%
Activity [9]: 85%
Activity [10]: 119%
Activity [11]: 64%
Activity [12]: 128%
Activity [13]: 110%
Activity [14]: 111%
Activity [15]: Active
Activity [16]: 23%
Activity [17]: 95%
Activity [18]: 89%
Activity [19]: 19%
Activity [20]: 100%
Activity [21]: 101%
Activity [22]: 25%
Activity [23]: 124%
%max [24]: 75%
Activity [24]: 64%
Activity [25]: 63%
Activity [26]: 100%
Activity [27]: 87%
Activity [28]: 49%
Activity [29]: 93%
Activity [30]: 27%
